Measurements taken from ChEMBL document CHEMBL1130417 (J Med Chem, 1997).
Where “and” joins values, the source holds several entries; their conditions need not be identical. Identical values can stand only once.

Experiments:
[1] = target: Mu-type opioid receptor (Cavia porcellus, UniProt P97266); experiment: Agonist activity was evaluated in guinea pig ileum (GPI) preparations at Opioid receptor mu 1; assay type: functional, tissue-based
Outline: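 Longitudinal muscle–myenteric plexus strips from male Hartley guinea pig ileum (250–500 g) were held in 37 °C oxygenated Krebs bicarbonate under 1 g tension.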

[2] = target: Delta-type opioid receptor (Rattus norvegicus, UniProt P33533); experiment: Inhibition of radioligand [3H]DADLE binding to rat brain Opioid receptor delta 1
Chain of Delta-type opioid receptor (Rattus norvegicus, UniProt P33533) (P33533 whole entry): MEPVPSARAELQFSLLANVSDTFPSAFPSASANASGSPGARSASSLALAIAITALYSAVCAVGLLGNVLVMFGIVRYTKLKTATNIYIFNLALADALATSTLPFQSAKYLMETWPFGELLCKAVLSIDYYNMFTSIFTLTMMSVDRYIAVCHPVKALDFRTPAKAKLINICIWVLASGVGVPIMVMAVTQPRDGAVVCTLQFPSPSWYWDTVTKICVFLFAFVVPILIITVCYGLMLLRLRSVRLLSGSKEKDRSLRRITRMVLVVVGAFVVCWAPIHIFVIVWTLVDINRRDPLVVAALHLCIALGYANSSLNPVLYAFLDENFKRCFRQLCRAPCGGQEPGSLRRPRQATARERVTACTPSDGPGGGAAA
Outline: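 Rat brain membranes were labelled with [3H]DADLE (1.7–2.5 nM) for 3–4 h at 25 °C in Tris-HCl pH 7.4 with 100 mM choline chloride, 3 mM MnCl2, protease inhibitor cocktail and 100 nM DAMGO to block μ sites. Nonspecific binding was set with 20 μM levallorphan. Displacement used 8–10 drug concentrations, run twice. IC50 and slope factor came from curve fitting.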

[3] = target: Mu-type opioid receptor (Rattus norvegicus, UniProt P33535); experiment: Inhibition of radioligand [3H]DAMGO binding to rat brain Opioid receptor mu 1 […]
Chain of Mu-type opioid receptor (Rattus norvegicus, UniProt P33535) (P33535 whole entry): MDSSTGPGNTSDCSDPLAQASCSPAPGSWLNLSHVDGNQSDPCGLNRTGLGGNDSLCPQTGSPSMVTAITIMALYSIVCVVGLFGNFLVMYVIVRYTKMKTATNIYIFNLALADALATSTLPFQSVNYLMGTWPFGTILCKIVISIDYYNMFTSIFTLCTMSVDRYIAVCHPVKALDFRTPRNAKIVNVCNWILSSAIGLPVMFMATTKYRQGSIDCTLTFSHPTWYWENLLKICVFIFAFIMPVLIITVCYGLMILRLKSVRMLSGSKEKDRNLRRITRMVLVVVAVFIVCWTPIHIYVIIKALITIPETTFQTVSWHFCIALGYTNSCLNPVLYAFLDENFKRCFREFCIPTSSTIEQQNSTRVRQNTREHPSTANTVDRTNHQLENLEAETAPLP
Outline: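 Rat brain membranes were labelled with [3H]DAMGO (1–3 nM) for 4 h at 25 °C in 50 mM Tris-HCl pH 7.4 with protease inhibitor cocktail. Nonspecific binding was set with 20 μM levallorphan. Displacement used 8–10 drug concentrations, run twice, with drug diluted in Tris pH 7.4 containing 1 mg/mL BSA. IC50 and slope factor came from curve fitting.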

[4] = target: Delta-type opioid receptor (Mus musculus, UniProt P32300); experiment: Agonist activity was evaluated in mouse vas deferens (MVD) preparations at Opioid receptor delta 1; assay type: functional
Chain of Delta-type opioid receptor (Mus musculus, UniProt P32300) (P32300 whole entry): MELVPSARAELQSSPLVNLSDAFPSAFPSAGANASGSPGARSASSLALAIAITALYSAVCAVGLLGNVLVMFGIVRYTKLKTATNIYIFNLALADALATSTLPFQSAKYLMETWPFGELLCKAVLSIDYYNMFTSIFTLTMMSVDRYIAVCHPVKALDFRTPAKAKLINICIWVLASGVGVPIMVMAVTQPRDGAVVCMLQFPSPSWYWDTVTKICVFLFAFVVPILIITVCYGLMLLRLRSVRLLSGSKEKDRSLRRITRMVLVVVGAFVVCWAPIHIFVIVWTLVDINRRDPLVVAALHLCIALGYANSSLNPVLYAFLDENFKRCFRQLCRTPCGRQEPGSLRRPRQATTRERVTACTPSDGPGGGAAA
Outline: (§1)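 Vas deferens from male ICR mice (25–40 g) was held in 37 °C oxygenated magnesium-free Krebs bicarbonate under 0.5 g tension. Tissue was field-stimulated at 0.1 Hz with 2-ms supramaximal pulses.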

[5] = target: Opioid receptors; mu & delta (Rattus norvegicus) (UniProt P33533+P33535); experiment: Mu/delta inhibitory ratio of compound determined Rat brain receptors
Chain of Opioid receptors; mu & delta (Rattus norvegicus) (P33533 whole entry, looked up): as the sequence (P33533 whole entry) above
Chain of Opioid receptors; mu & delta (Rattus norvegicus) (P33535 whole entry, looked up): as the sequence (P33535 whole entry) above

[6] = species on record: Cavia porcellus; experiment: IC50 ratio on Mu receptor of GPI to the delta receptor MVD
Outline: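 The ratio is guinea pig ileum IC50 divided by mouse vas deferens IC50. Both tissues were electrically stimulated at 0.1 Hz, the ileum with 0.4-ms and the vas deferens with 2-ms pulses, and exposed to cumulative agonist doses.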

[7] = species on record: Mus musculus; experiment: Agonist activity was evaluated in mouse vas deferens (MVD) preparations at opioid delta receptor; assay type: functional; outline: as §1

Chain of Mu-type opioid receptor (Cavia porcellus, UniProt P97266) (P97266 whole entry): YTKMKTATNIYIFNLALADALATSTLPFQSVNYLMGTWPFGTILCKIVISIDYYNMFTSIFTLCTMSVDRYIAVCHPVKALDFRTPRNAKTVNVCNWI

SMILES | IC50 [2] [nM] | IC50 [3] [nM] | Ratio [5] | also measured
C=CCN1C[C@H](C)N([C@@H](c2ccccc2)c2ccc(C(=O)N(CC)CC)cc2)C[C@H]1C (stereo in doubt; (+)-22) [listing 1 of 2 here] | 0.94 | > 2500 | – | IC50 [1]: 8580 nM
C=CCN1C[C@H](C)N([C@H](c2ccc(C(=O)N(CC)CC)cc2)c2cccc(O)c2)C[C@H]1C (stereo in doubt; (+)-1) | 1.49 | – | – | –
C=CCN1C[C@H](C)N([C@H](c2ccc(C(=O)N(CC)CC)cc2)c2cccc(I)c2)C[C@H]1C | 3.91 | 1230 | 314 | IC50 [1]: > 3000 nM; IC50 [4]: 44.2 nM
C=CCN1C[C@H](C)N([C@@H](c2ccc(C(=O)N(CC)CC)cc2)c2cccc(OC)c2)C[C@H]1C (stereo in doubt; (-)-25) | – | 9140 | – | IC50 [1]: 1520 nM
C=CCN1C[C@H](C)N([C@@H](c2ccccc2)c2ccc(C(=O)N(CC)CC)cc2)C[C@H]1C (stereo in doubt; (-)-22) [listing 1 of 2 here] | – | – | > 11.7 | –
C=CCN1C[C@H](C)N([C@H](c2ccccc2)c2ccc(C(=O)N(CC)CC)cc2)C[C@H]1C (stereo in doubt; (+)-26) [listing 1 of 2 here] | – | – | > 167 | –
C=CCN1C[C@H](C)N([C@H](c2ccccc2)c2ccc(C(=O)N(CC)CC)cc2)C[C@H]1C (stereo in doubt; (-)-26) [listing 1 of 2 here] | – | – | > 916 | –
C=CCN1C[C@H](C)N([C@@H](c2ccc(C(=O)N(CC)CC)cc2)c2cccc(O)c2)C[C@H]1C | 11.4 | – | – | –
C=CCN1C[C@H](C)N([C@@H](c2ccc(C(=O)N(CC)CC)cc2)c2cccc(F)c2)C[C@H]1C | 62.5 | > 10000 | > 160 | –
C=CCN1C[C@H](C)N([C@H](c2ccc(C(=O)N(CC)CC)cc2)c2cccc(O)c2)C[C@H]1C (stereo in doubt; (-)-1) | 58.3 | – | – | –
CC(NC(=O)[C@@H](N)Cc1ccc(O)cc1)C(=O)N[C@@H](Cc1ccccc1)C(=O)N[C@@H](CC(=O)O)C(=O)N[C@H](C(=O)N[C@H](C(=O)NCC(N)=O)C(C)C)C(C)C (single isomer, unassigned) [DELTORPHIN C] | – | – | – | IC50 [1]: 15000 nM
C=CCN1C[C@H](C)N([C@H](c2ccc(C(=O)N(CC)CC)cc2)c2cccc(F)c2)C[C@H]1C (stereo in doubt; (+)-23) [listing 1 of 2 here] | – | – | 677 | Ratio [6]: 265
C=CCN1C[C@H](C)N([C@H](c2ccccc2)c2ccc(C(=O)N(CC)CC)cc2)C[C@H]1C (stereo in doubt; (-)-26) [listing 2 of 2 here] | 9.22 | 8450 | – | IC50 [1]: 1780 nM; IC50 [4]: 126 nM
C=CCN1C[C@@H](C)N([C@H](c2ccc(C(=O)N(CC)CC)cc2)c2cccc(O)c2)C[C@@H]1C (single isomer, unassigned) | 1.74 | – | – | –
C=CCN1C[C@H](C)N([C@@H](c2ccccc2)c2ccc(C(=O)N(CC)CC)cc2)C[C@H]1C (stereo in doubt; (+)-22) [listing 2 of 2 here] | – | – | > 2660 | Ratio [6]: 813
C=CCN1C[C@@H](C)N([C@H](c2ccc(C(=O)N(CC)CC)cc2)c2cccc(F)c2)C[C@@H]1C (single isomer, unassigned) | 4.75 | > 10000 | > 2110 | –
C=CCN1C[C@H](C)N([C@H](c2ccc(C(=O)N(CC)CC)cc2)c2cccc(F)c2)C[C@H]1C (stereo in doubt; (+)-23) [listing 2 of 2 here] | 2.92 | 1980 | – | IC50 [7]: 200 nM; IC50 [1]: 2600 nM; IC50 [4]: 9.77 nM and 10.3 nM
C=CCN1C[C@H](C)N([C@@H](c2ccccc2)c2ccc(C(=O)N(CC)CC)cc2)C[C@H]1C (stereo in doubt; (-)-22) [listing 2 of 2 here] | 852 | > 10000 | – | –
C=CCN1C[C@H](C)N([C@H](c2ccc(C(=O)N(CC)CC)cc2)c2cccc(F)c2)C[C@H]1C (stereo in doubt; (-)-23) [listing 1 of 2 here] | – | – | > 7.3 | –
C=CCN1C[C@H](C)N([C@@H](c2ccc(C(=O)N(CC)CC)cc2)c2cccc(I)c2)C[C@H]1C | 41.1 | 3380 | 82.2 | –
C=CCN1C[C@H](C)N([C@@H](c2ccc(C(=O)N(CC)CC)cc2)c2cccc(OC)c2)C[C@H]1C (stereo in doubt; (+)-25) | – | 5710 | – | –
C=CCN1C[C@H](C)N([C@H](c2ccccc2)c2ccc(C(=O)N(CC)CC)cc2)C[C@H]1C (stereo in doubt; (+)-26) [listing 2 of 2 here] | 60 | > 10000 | – | –
C=CCN1C[C@H](C)N([C@H](c2ccc(C(=O)N(CC)CC)cc2)c2cccc(F)c2)C[C@H]1C (stereo in doubt; (-)-23) [listing 2 of 2 here] | 1380 | > 10000 | – | –
